# Assay results published in ChEMBL document CHEMBL2417427, “High analgesic and anti-inflammatory in vivo activities of six new hybrids NSAIAs tetrahydropyran derivatives” (Bioorg Med Chem, 2013).
# Active and inactive are the calls of the source. The rule behind the calls is not given here.
# How the values were obtained:
# [1] = Acute toxicity in po dosed Albino-Swiss mouse assessed as disorientation administered as single dose measured after 5 hrs until day 14; assay type: organism-based; details: in vivo
# In short: (§1)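 Oral single dose given as a suspension in 5% ethyl acetate (5 mL/kg), in increasing doses up to 2000 mg/kg, following WHO and OECD guidelines. Animals were observed from 5 h after dosing, then daily until day 14, for disorientation, hyperactivity, piloerection and hyperventilation. LD50 was fitted by nonlinear regression of percent deaths versus dose. n = 6 per group.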
# [2] = Acute toxicity in po dosed Albino-Swiss mouse assessed as hyperventilation administered as single dose measured after 5 hrs until day 14; assay type: organism-based; details: in vivo; in short: as §1
# [3] = tested on: Mus musculus; experiment: Antinociceptive activity in Albino-Swiss mouse assessed as increase in thermal-stimulus induced tail flick latency at 10 mg/kg, po measured over 20 to 120 mins; assay type: functional, organism-based; parameters: dose 10 mg/kg
# In short: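 Mice, 6 per group, dosed orally at 10 mg/kg as a suspension in 5% ethyl acetate vehicle (5 mL/kg). Light intensity set so baseline latency fell at 4–6 s; animals outside this range were excluded. Two pre-dose latencies averaged as baseline, then six readings at 20-min intervals. Reported as percentage increase over baseline per time point, or as AUC (trapezoid rule) over 20–120 min.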
# [4] = Acute toxicity in po dosed Albino-Swiss mouse assessed as hyperactivity administered as single dose measured after 5 hrs until day 14; assay type: organism-based; details: in vivo; in short: as §1
# [5] = tested on: Mus musculus; experiment: Toxicity in Albino-Swiss mouse assessed as spontaneous locomotor activity at 10 mg/kg, po measured after 60 mins by open-field test; assay type: organism-based; parameters: dose 10 mg/kg, route oral; details: in vivo, 1 h
# In short: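 Oral dosing at 10 mg/kg (5% ethyl acetate suspension, 5 mL/kg) or vehicle, 6 mice per group. At 60 min each mouse was placed alone in a chamber with the floor divided into 50 squares of 5 × 5 cm. Squares walked during 5 min were counted; mean ± SD, ANOVA with Bonferroni.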
# [6] = tested on: Mus musculus; experiment: Antinociceptive activity in po dosed Albino-Swiss mouse assessed as acetic acid-induced abdominal writhing compound administered 30 mins prior challenge measured over 30 mins post acetic acid challenge; assay type: functional; details: Abdomen
# In short: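 Mice were dosed orally at 1, 5 and 10 mg/kg as a suspension in 5% ethyl acetate vehicle (5 mL/kg). Acetic acid 1.2% (v/v) was then given ip, and writhes (abdominal contraction, body stretching, hind-limb extension) were counted for 30 min from injection. n = 6 per group. ED50 (µmol/kg) was obtained by sigmoidal dose-response nonlinear regression.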
# [7] = Acute toxicity in po dosed Albino-Swiss mouse assessed as piloerection administered as single dose measured after 5 hrs until day 14; assay type: organism-based; details: in vivo; in short: as §1
# [8] = tested on: Mus musculus; experiment: Toxicity in Albino-Swiss mouse assessed as forced motor activity at 10 mg/kg, po measured after 60 mins by rota-rod test; assay type: organism-based; parameters: dose 10 mg/kg, route oral; details: in vivo, 1 h
# In short: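 Mice, 6 per group, trained twice the day before to stay 5 min on a rotating roller at 10 rev/min. Next day given 10 mg/kg p.o. (suspension in 5% ethyl acetate, 5 mL/kg) or vehicle, then placed on the roller 60 min later for 5 min. Read-out was number of falls; mean ± SD, ANOVA with Bonferroni.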
# [9] = tested on: Mus musculus; experiment: Ratio of diclofenac ED50 to compound ED50 for antinociceptive activity in po dosed Albino-Swiss mouse assessed as acetic acid-induced abdominal writhing compound administered 30 mins prior challenge measured over 30 mins post acetic acid challenge; assay type: functional, Abdomen
structure (smiles),measurement,setting,value
CC(C(=O)OC[C@@H]1C[C@H](Cl)C[C@H](c2cccc3ccccc23)O1)c1cccc(C(=O)c2ccccc2)c1 (mixture of isomers),LD50 at 5 h,[1],> 2000 mg/kg
same,LD50 at 5 h,[2],> 2000 mg/kg
same,Activity,[3],Active
same,LD50 at 5 h,[4],> 2000 mg/kg
same,Activity,[5],Non-toxic
same,ED50,[6],14 µmol/kg
same,LD50 at 5 h,[7],> 2000 mg/kg
same,Activity,[8],Non-toxic
COc1ccc2cc(C(C)C(=O)OC[C@@H]3C[C@H](Cl)C[C@H](c4cccc5ccccc45)O3)ccc2c1 (mixture of isomers),LD50 at 5 h,[1],> 2000 mg/kg
same,LD50 at 5 h,[2],> 2000 mg/kg
same,Activity,[3],Active
same,LD50 at 5 h,[4],> 2000 mg/kg
same,Activity,[5],Non-toxic
same,ED50,[6],4.6 µmol/kg
same,LD50 at 5 h,[7],> 2000 mg/kg
same,Activity,[8],Non-toxic
CC(C)Cc1ccc(C(C)C(=O)OC[C@@H]2C[C@H](Cl)C[C@H](c3cccc4ccccc34)O2)cc1 (mixture of isomers),LD50 at 5 h,[1],> 2000 mg/kg
same,LD50 at 5 h,[2],> 2000 mg/kg
same,Activity,[3],Active
same,LD50 at 5 h,[4],> 2000 mg/kg
same,Activity,[5],Non-toxic
same,ED50,[6],10.3 µmol/kg
same,LD50 at 5 h,[7],> 2000 mg/kg
same,Activity,[8],Non-toxic
O=C(Cc1ccccc1Nc1c(Cl)cccc1Cl)OC[C@@H]1C[C@H](Cl)C[C@H](c2cccc3ccccc23)O1 (racemic),LD50 at 5 h,[1],> 2000 mg/kg
same,LD50 at 5 h,[2],> 2000 mg/kg
same,Ratio ED50,[9],>10
same,Activity,[3],Active
same,LD50 at 5 h,[4],> 2000 mg/kg
same,Activity,[5],Non-toxic
same,ED50,[6],3.17 µmol/kg
same,LD50 at 5 h,[7],> 2000 mg/kg
same,Activity,[8],Non-toxic
OC[C@@H]1C[C@H](Cl)C[C@H](c2cccc3ccccc23)O1 (racemic),ED50,[6],28 µmol/kg
CC(=O)Oc1ccccc1C(=O)OC[C@@H]1C[C@H](Cl)C[C@H](c2cccc3ccccc23)O1 (racemic),LD50 at 5 h,[1],> 2000 mg/kg
same,LD50 at 5 h,[2],> 2000 mg/kg
same,Activity,[3],Active
same,LD50 at 5 h,[4],> 2000 mg/kg
same,Activity,[5],Non-toxic
same,ED50,[6],20.4 µmol/kg
same,LD50 at 5 h,[7],> 2000 mg/kg
same,Activity,[8],Non-toxic
COc1ccc2c(c1)c(CC(=O)OC[C@@H]1C[C@H](Cl)C[C@H](c3cccc4ccccc34)O1)c(C)n2C(=O)c1ccc(Cl)cc1 (racemic),LD50 at 5 h,[1],> 2000 mg/kg
same,LD50 at 5 h,[2],> 2000 mg/kg
same,Activity,[3],Active
same,LD50 at 5 h,[4],> 2000 mg/kg
same,Activity,[5],Non-toxic
same,ED50,[6],13.8 µmol/kg
same,LD50 at 5 h,[7],> 2000 mg/kg
same,Activity,[8],Non-toxic
CC(=O)Oc1ccccc1C(=O)O [ASPIRIN],ED50,[6],44.2 µmol/kg
O=C(O)Cc1ccccc1Nc1c(Cl)cccc1Cl [DICLOFENAC POTASSIUM],ED50,[6],32.5 µmol/kg
CC(C)Cc1ccc(C(C)C(=O)O)cc1 (stereo unspecified) [IBUPROFEN],ED50,[6],60.3 µmol/kg
COc1ccc2c(c1)c(CC(=O)O)c(C)n2C(=O)c1ccc(Cl)cc1 [INDOMETHACIN],ED50,[6],72.6 µmol/kg
CC(C(=O)O)c1cccc(C(=O)c2ccccc2)c1 (stereo unspecified) [KETOPROFEN],ED50,[6],46.6 µmol/kg
COc1ccc2cc([C@H](C)C(=O)O)ccc2c1 [NAPROXEN],ED50,[6],21.8 µmol/kg
